From PubChem
An excerpt weighted towards active compounds, which were near 1.8% of everything screened.
DNMT1 block: DNMT1 (human) enzyme inhibition | actives 0.83% (n = 360,000) | inhibition (reported as % activation of signal), % at 10 µM | DNMT1 molecular beacon, Hinp1I cleavage, fluorescence; in the data active means inhibition above about 50%
LMPTP block: LMPTP (human) inhibition; recombinant LMPTP-A, OMFP fluorogenic substrate, fluorescence intensity; inhibition, % at 20 µM; actives 0.22% (n = 360,000); AID 651560;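 active means compounds that cut the enzyme signal by at least half of the control window in the single-dose screen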;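 further: plate controls were DMSO wells with enzyme plus substrate for no effect and substrate without enzyme for full effect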
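Assay system: LMPTP-A, protein tyrosine phosphatase of low molecular weight / Medium: pH 6.0 Bis-Tris buffer with DTT and Triton X-100 / Schedule: 50 min enzyme reaction at room temperature, protected from light / Measured by: endpoint fluorescence intensity from OMFP dephosphorylation / Read-out basis: % inhibition relative to no-enzyme and uninhibited control wells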
STEP inh: inhibitors of human striatal-enriched phosphatase STEP. P54829. recombinant STEP, OMFP fluorogenic substrate, fluorescence. inhibition, % at 20 µM. actives 0.25% (n = 360,000). AID 588621;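 active means inhibition at 20 µM, scaled per plate between control wells, above about 37%, limit read from the data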;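 further: 0% = DMSO with enzyme and substrate and 100% = substrate only without enzyme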
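System: isolated STEP enzyme; schedule: 20 min enzyme reaction at room temperature, protected from light; medium: Bis-Tris buffer pH 6.0, 2.5 mM DTT, 0.005% Tween 20; signal: fluorescence, 480/540 nm; dosing: single compound dose of 20 µM, 1% DMSO final; also added: OMFP substrate, 25 µM final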
Scp-1 inhibitor: blocks human Scp-1 phosphatase activity; inhibition, % at 20 µM; Recombinant Scp1, phosphopeptide, malachite green phosphate absorbance; actives 0.88% (n = 340,000); AID 493091; Q9GZU7;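 active means inhibition above about 50% at 20 µM, limit read from the data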;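 further: plate controls were DMSO wells with enzyme for no effect and wells lacking enzyme for full effect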
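Test system: SCP-1 phosphatase catalytic domain, residues 76-261 | Compound dosing: One concentration, 20 µM, with 1.0% DMSO | Schedule: 45 min room-temperature reaction, 5 min colour, 30 min stabiliser | Detection: Absorbance at 630 nm | Read-out basis: % inhibition of SCP-1 phosphate liberation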
SUMO1 PPI mod: modulators of human SUMO1-mediated protein-protein interactions. P63165. SUMO1 binding to a labelled peptide, TR-FRET, 1 h. inhibition, % at 20 µM. actives 0.33% (n = 360,000). AID 602429; in the data active means inhibition above about 37%
Scp1 confirm: Scp-1 (human) inhibition, single-dose confirmed | recombinant SCP-1 catalytic domain, phosphate release, malachite green absorbance | inhibition, % at 20 µM | actives 61% (n = 2,500) | shares compounds with Scp-1 inhibitor | AID 540281;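 further: plate controls were DMSO with enzyme for no effect and buffer wells lacking enzyme for full effect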
MG interference: counter-screen for Scp-1 inhibitors: colorimetric interference; shares compounds with Scp-1 inhibitor; Colorimetric interference counterscreen, malachite green absorbance 630 nm; apparent inhibition (interference), % at 20 µM; 2,500 tested, under 10 active; AID 540313;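 further: compounds added after enzyme reaction finished so only phosphate colour detection is probed; plate controls were DMSO wells with completed Scp-1 reaction for no effect and substrate wells lacking enzyme for full effect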
Scp1 DSF: Scp-1 (human) binding by thermal shift; shares compounds with Scp-1 inhibitor; Recombinant SCP1, Sypro Orange thermal shift Tm; thermal shift relative to vanadate control, % at 40 µM; actives 25% (n = 1,500);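 active means substances whose mean melting-temperature shift, as a percentage of the reference inhibitor's shift, reaches about 5.3%, limit read from the data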;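 further: 0% = Tm of DMSO wells and 100% = Tm with sodium orthovanadate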
Starred values were filed as active, the others as inactive; / = not tested or not shown.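 How the source made its calls, unless noted: active means inhibition of at least 30% at 20 µM; inactive means the rest.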

SMILES	DNMT1 block	LMPTP block	STEP inh	Scp-1 inhibitor	SUMO1 PPI mod	Scp1 confirm	MG interference	others
COc1ccc(/C=C/C(=O)OCC(=O)NC2CCCC2)c(OC)c1	0	1	-1	-5	-13	/	/
CC1(C(=O)NCC(F)(F)F)CCN1C(=O)C1(c2ccccc2)CC1 (configuration not stated)	0	0	-2	/	4	/	/
COc1ccccc1CNC(=O)c1cc(-c2ccccc2C)n(CC2CC(c3cccc([N+](=O)[O-])c3)=NO2)n1 (configuration not stated)	-3	5	1	-9	-7	/	/
COc1cccc(N(C(=O)Cn2nnc(-c3ccc(F)cc3)n2)C(C(=O)NCC2CCCO2)c2ccc(Cl)cc2)c1 (configuration not stated)	9	0	1	-8	2	/	/
CCOc1ccc(NC(=O)c2cc3cc4ccc(OC)cc4nc3o2)cc1	47	22	32	55*	1	41*	-10	Scp1 DSF=-7
O=S(=O)(Nc1cc(Cl)cc(Cl)c1)N1CCOCC1	0	0	0	-8	-3	/	/
Cc1ccc(C(=O)Nc2ccc(Nc3ccccc3)cc2)cc1C	-25	3	1	-24	1	/	/
CCCOc1ccc(F)cc1-c1cc(C(=O)Nc2ccc(C(C)C)cc2)[nH]n1	11	3	2	/	22	/	/
COc1ccc(/C=C2\SC(=S)N(CCC(=O)Nc3ccc(C(=O)O)cc3)C2=O)cc1	0	90*	95*	87*	-19	69*	-14	Scp1 DSF=21*
COc1ccc(S(=O)(=O)Nc2ccc3c(c2)C(=O)N([C@H](C)CO)C[C@H](C)[C@@H](CN(C)S(=O)(=O)c2ccccc2)O3)cc1	2	0	-1	-6	3	/	/
CC(=O)Nc1ccc(NC(=O)C2CC(=O)N(Cc3ccco3)C2)cc1 (configuration not stated)	5	-1	1	-2	4	/	/
COc1ccccc1CNC(=O)CN(C)S(=O)(=O)c1ccc2c(c1)c(=O)n(C)c(=O)n2C	0	-1	0	5	2	/	/
CCOC(=O)C(=CN(CCc1ccccc1)CC(=O)OC)C(=O)OCC	0	1	-2	-6	-3	/	/
CCOC(=O)C1CCCN(c2c(NCCN3CCCCC3CC)c(=O)c2=O)C1 (configuration not stated)	0	0	-2	57*	6	-2	-7
COCCCNC(=O)c1ccc2nc([C@@H]3O[C@H](CO)[C@H](O)[C@H](O)[C@H]3O)[nH]c2c1	-1	-2	-1	/	0	/	/
C/C(CC(=O)NCc1ccco1)=N\NC(=O)Cc1ccccc1	-4	-2	-2	-2	1	/	/
Clc1cccc(Cl)c1Cn1cnc2c(NCc3ccco3)ncnc21	-2	4	0	2	-3	/	/
CCCCn1c(N)c(N(CC(C)C)C(=O)c2ccc(-c3ccc([N+](=O)[O-])cc3)o2)c(=O)[nH]c1=O	1	-3	-4	-1	-20	/	/
Cc1[nH]c2ccccc2c1C(=O)C(=O)NCCOc1ccccc1	3	0	-2	5	-6	/	/
CC(=O)N1CCCc2cc(S(=O)(=O)N3CCCC(C(=O)Nc4ccccc4C)C3)ccc21 (configuration not stated)	0	-1	-2	-2	-4	/	/
O=C1c2ccccc2C(c2nnnn2Cc2ccccc2)N1Cc1cccs1 (configuration not stated)	/	1	/	/	0	/	/
O=C(CSc1nc2ccccc2[nH]1)NC1CCCC1	37	2	22	62*	5	45*	-12	Scp1 DSF=-11
Cc1ccc(OCCC(=O)OCC(=O)Nc2ccc3c(c2)OCO3)cc1	-5	1	0	-7	3	/	/
CC(C)CN(CC(C)C)S(=O)(=O)c1cc([N+](=O)[O-])ccc1N1CCCCCC1	3	5	5	52*	-2	-9	-12
CCCC(NC(=O)Cc1c(C)c2cc3c(C)c(C)oc3c(C)c2oc1=O)C(=O)N[C@@H](Cc1ccccc1)C(=O)O (some centres not stated)	18	21	10	98*	20	88*	-8	Scp1 DSF=-18
SMILES	DNMT1 block	LMPTP block	STEP inh	Scp-1 inhibitor	SUMO1 PPI mod	Scp1 confirm	MG interference	others
CC(=O)c1cccc(-c2ccnc3c2CC(C(=O)NCc2ccco2)O3)c1 (configuration not stated)	1	0	-2	/	4	/	/
CC(NC(=O)CCNS(=O)(=O)c1ccccc1)c1ccccc1 (configuration not stated)	3	-3	-2	51*	-2	-4	-9
CCOc1cc(-c2c(C#N)c(N)nc3c2CCc2ccccc2-3)ccc1O	-15	3	2	-3	3	/	/
CCC(=O)Nc1cc(C(=O)OC(C(=O)c2ccc(C)c(C)c2)c2ccccc2)ccc1C (configuration not stated)	-3	1	1	-4	-1	/	/
Cc1cccc(C(=O)Nc2cc(S(=O)(=O)N3CCOCC3)ccc2N2CCCCC2)c1	-8	4	7	3	2	/	/
O=C(COc1ccc(OCc2ccccc2)cc1)NC1CCOC1=O (configuration not stated)	-2	-2	-1	85*	2	-19	-19
COc1ccccc1NC(=O)c1nn(-c2ccc(Cl)cc2)ccc1=O	26	4	-1	98*	-4	76*	-16	Scp1 DSF=-16
O=C(CCCCCn1c(SCc2ccncc2)nc2ccccc2c1=O)NCc1ccco1	19	22	2	56*	10	32*	-10	Scp1 DSF=-13
COC(=O)C1=C(COc2ccccc2)NC(=O)NC1c1ccc2ccccc2c1 (configuration not stated)	/	/	/	50*	/	31*	-14	Scp1 DSF=-33
N=C1C(c2nc3ccccc3s2)=C(O)CN1NC(=O)c1ccccc1[N+](=O)[O-]	12	7	2	16	1	/	/
CC(C(=O)N1CCCCC1)N1CCN(S(=O)(=O)c2ccc(Cl)cc2)CC1 (configuration not stated)	5	-1	-2	97*	-3	78*	-13	Scp1 DSF=-9
O=C(NN=C1c2ccccc2-c2ccccc21)c1ccccn1	4	25	8	73*	-9	24	-22
O=C(CCNC(=O)c1ccc(Br)cc1)Nc1ncccc1O	-3	0	0	-6	1	/	/
O=C(O)c1cc(-c2ccc(/C=N/NC(=S)Nc3ccccc3)o2)ccc1Cl	18	1	1	52*	22	59*	-2	Scp1 DSF=12*
Cc1ccc(C)c(N2CCN(C(=O)c3ccc(CSc4nc5ccncc5[nH]4)cc3)CC2)c1	-4	28	0	56*	-2	-16	-4
O=C(Nc1nc(-c2ccco2)c(-c2ccco2)s1)C1CC(=O)N(c2ccc3c(c2)OCCO3)C1 (configuration not stated)	72*	39	12	82*	27	57*	-14	Scp1 DSF=13*
CNc1ccccc1C(=O)OCC(=O)N1CCN(c2ccc(OC)cc2)CC1	0	1	3	66*	-1	-1	-7
